# Measurements: article PMC5084670 (Cancer Science, 2016)
# How the values were obtained:
# advanced solid tumors = assay: Tumor response by RECIST version 1.0; assay type: in vivo, human
# Summary of the method: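 Daily oral test compound was given in 28-day cycles to adults with advanced solid tumors who had measurable or evaluable disease. Investigators judged tumor response from CT or MRI scans according to RECIST version 1.0.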
# [1] = cited from earlier work
# [2] = patients from Europe and the USA, CLDE225X2101 study
compound,measurement,setting,value
Cc1c(C(=O)Nc2ccc(N3C[C@@H](C)O[C@@H](C)C3)nc2)cccc1-c1ccc(OC(F)(F)F)cc1 [Sonidegib],"Stable disease (SD), number of patients","advanced solid tumors; group 1, 400 mg",4 patients
same,"Stable disease (SD), number of patients","advanced solid tumors; group 1, 600 mg",1 patients
same,"Progressive disease, patients","advanced solid tumors; group 1, 15 patients",71%
same,"Stable disease (SD), patients","advanced solid tumors; group 1, five patients",24%
same,Complete response or partial response,advanced solid tumors; group 1 and group 2,Neither complete response nor partial response was observed
same,"Stable disease (SD), number of patients","advanced solid tumors; group 2, 600 mg",three
same,"Best overall response SD, patients","advanced solid tumors; group 2, 10 patients",42%
same,"Progressive disease, patients","advanced solid tumors; group 2, nine patients",38%
same,"Rhabdomyolysis, patients",[1]; CLDE225X2101 study,three
same,Half-life (t 1/2),[1]; as reported in non-Asian patients,~ 28 days
same,AUClast,"[1]; cycle 1 day 15, 400 mg, non-Asian patients (CLDE225X2101)",8806 ng·h/mL
same,"Maximum tolerated dose (MTD), once daily",[1]; [2],800 mg q.d.
same,"Maximum tolerated dose (MTD), twice daily",[1]; [2],250 mg b.i.d.
